Screening data (PubChem BioAssay)
PLCb3 inh = human PLC-beta3 inhibitors, primary screen, biochemical, fluorescence | 1-phosphatidylinositol 4,5-bisphosphate phosphodiesterase beta-3 (Homo sapiens), Q01970 | inhibition, % at 12.2 µM | Purified PLC-beta3, fluorogenic substrate | 0.18% of 370,000 active
PLC-gamma1 inh = PLC-gamma1 enzyme inhibitors, primary screen, biochemical, fluorescence, purified enzyme | 0.84% of 370,000 active | 1-phosphatidylinositol 4,5-bisphosphate phosphodiesterase gamma-1 (Homo sapiens), P19174 | inhibition, % at 12.2 µM | fluorogenic substrate | AID 720700, 2013; in the data active = inhibition above about 9.5%
ADAM10 inh = human ADAM10 inhibitors, primary screen, biochemical, QFRET, HTS; Disintegrin and metalloproteinase domain-containing protein 10 (Homo sapiens), O14672; recombinant ADAM10, EDANS/DABCYL FRET peptide cleavage, 3 h; inhibition, % at 7 µM; 0.62% of 370,000 active; AID 720582, 2013;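 active = inhibition above a per-campaign cutoff equal to the mean of compounds falling between control-based bounds plus 3 SD, cut at about 20% in these data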
Tn6 DDE FP = inhibitors of Tn6 peptide binding to fibrin DD(E), primary screen, biochemical, fluorescence polarization, human fibrin, Tn6 probe | Fibrinogen beta chain (Homo sapiens), P02675 | Fibrin DD(E) TRITC-Tn6 fluorescence polarization displacement | inhibition, % at 8.3 µM | 0.21% of 370,000 active;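 active = inhibition above a per-campaign cutoff: mean of compounds within control limits plus 3 SD, cut at about 15% in these data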
ADAM17 inh = ADAM17 inhibitors, primary screen, biochemical, QFRET; Disintegrin and metalloproteinase domain-containing protein 17 (Homo sapiens), P78536; recombinant ADAM17, EDANS/DABCYL FRET peptide cleavage; inhibition, % at 6.95 µM; 0.83% of 370,000 active; AID 720648, 2013;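 active = inhibition above the mean of compounds lying between control limits plus 3 SD, set per campaign, cut at about 8.5% in these data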
Target sequence (P78536 215-824 limits assumed): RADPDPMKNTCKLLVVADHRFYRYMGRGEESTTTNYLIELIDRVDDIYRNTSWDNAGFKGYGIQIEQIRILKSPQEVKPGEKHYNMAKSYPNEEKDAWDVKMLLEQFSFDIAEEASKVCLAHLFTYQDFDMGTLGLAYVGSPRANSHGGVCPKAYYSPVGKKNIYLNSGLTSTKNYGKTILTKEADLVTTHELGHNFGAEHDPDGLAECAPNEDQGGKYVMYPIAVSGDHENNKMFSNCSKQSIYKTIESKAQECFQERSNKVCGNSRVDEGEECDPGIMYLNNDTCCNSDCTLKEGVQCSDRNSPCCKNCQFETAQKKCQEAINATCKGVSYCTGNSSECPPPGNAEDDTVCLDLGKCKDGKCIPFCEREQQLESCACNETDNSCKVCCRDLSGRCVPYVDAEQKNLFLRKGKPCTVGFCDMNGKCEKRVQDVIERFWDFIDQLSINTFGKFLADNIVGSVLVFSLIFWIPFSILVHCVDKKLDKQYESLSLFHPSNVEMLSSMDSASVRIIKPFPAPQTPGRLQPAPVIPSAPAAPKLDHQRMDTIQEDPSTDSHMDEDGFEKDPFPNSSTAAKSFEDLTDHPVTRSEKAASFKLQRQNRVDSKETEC
DDE Tn7 FP inh = inhibitors of Tn7 peptide binding to fibrin DD(E), primary screen, biochemical, fluorescence polarization, human fibrin, Tn7 probe | 0.13% of 370,000 active | AID 720508, 2013 | FP displacement of FITC-Tn7 peptide from fibrin DD(E); 0% = median of compound wells per plate | inhibition, % at 8.3 µM | Fibrinogen beta chain (Homo sapiens), P02675;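 active = inhibition above the mean of compounds falling within the control limits plus 3 SD of them, cut at about 14% in these data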
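assay system = human clot-derived fibrin DD(E) complex | quantity = Fibrin-DD(E) at 2 µM final | timing = 10 min preincubation, 3 h with tracer, room temperature | signal = fluorescence polarization | measure = percent inhibition | benchmarks = high control wells with 10 µM unlabelled Aha-Tn7 peptide (full inhibition) | replicates = singlicate testing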
ADAM10 counter = ADAM10 inhibitors, counter-screen for ADAM17 exosite inhibitor project, biochemical, FRET, human ADAM10 | shares compounds with ADAM17 inh | recombinant ADAM10, EDANS/DABCYL FRET peptide cleavage, 3 h | inhibition, % at 6.95 µM | 47% of 2,900 active | AID 743256, 2014;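 active = mean inhibition over the triplicate runs exceeds the activity threshold set in the earlier primary screen, cut at about 20% in these data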
ADAM17 confirm = ADAM17 inhibitors, hit retest, confirmation, biochemical, QFRET peptide cleavage; AID 743257, 2014; recombinant ADAM17, EDANS/DABCYL QFRET peptide cleavage; 65% of 2,900 active; inhibition, % at 6.95 µM; shares compounds with ADAM17 inh;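 active = mean inhibition across replicates above the hit cutoff set in the primary screen, cut at about 8.5% in these data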
PLCg1 ctr = PLC-gamma1 enzyme inhibitors, counter-screen for PLC-beta3 inhibitor project, biochemical, fluorescence. shares compounds with PLC-gamma1 inh. purified PLC-gamma1, fluorogenic substrate. inhibition, % at 12.3 µM. 3.1% of 3,300 active; in the data active = inhibition above about 9.5%
PLCbeta3 conf = PLC-beta3 inhibitor confirmation, biochemical, fluorescence, purified enzyme | inhibition, % at 12.3 µM | 1% of 3,300 active | shares compounds with PLC-gamma1 inh | fluorogenic substrate fluorescence
Of the large screens only hits and unclear results are named; the others gave an inactive call (follow-up assays come after a bar, where shown). Most compounds without a hit are left out; they make up all but 2.3% or so of the library. Rule as the data show it, unless noted: active = inhibition above about 11%; inactive = the rest.

Nc1nc(CSC(=S)N2CCCCC2)nc(Nc2ccccc2)n1	none
N/C(=N\N=C\c1ccc2c(c1)OCO2)c1nonc1N	PLCb3 inh 13.1, PLC-gamma1 inh 9.8, ADAM17 inh 9.8 | ADAM10 counter inactive | ADAM17 confirm inactive | PLCg1 ctr inactive | PLCbeta3 conf inactive
CC(C)CN1C(=O)[C@]2(CC(=O)N(C)C2c2ccccc2)c2cc(-n3cc(CCc4ccccc4)nn3)ccc21 (some centres undefined)	none
COc1c(OC(C)=O)ccc(/C=C/c2ccc3ccccc3n2)c1[N+](=O)[O-]	PLC-gamma1 inh 14.5, ADAM17 inh 17.4 | ADAM10 counter 24.6 | ADAM17 confirm 13.8 | PLCg1 ctr inactive | PLCbeta3 conf inactive
Cc1ccccc1NC(=O)c1cccc2c1-c1ccccc1C2=O	none
CC(NC(=O)c1ccco1)c1nc(-c2ccccc2)no1 (centres undefined)	none
COC(=O)[C@]12C[C@H](CC(=O)NCCCCc3ccccc3)C(=O)N(Cc3ccccc3)C1=C[C@H](C(C)(C)C)O[C@@H]2C	none
Cc1nc2c(OCCC3CCCCC3)cccn2c1N(C)C(=O)CCC1CCCC1	none
CC(=O)N1CC(C)Sc2ccc(S(=O)(=O)NCCc3ccc(C)cc3)cc21 (centres undefined)	ADAM17 inh 9.3 | ADAM10 counter inactive | ADAM17 confirm inactive
O=C(NCc1ccccc1)C1=C[C@H](c2ccc(C(F)(F)F)cc2)C[C@H](OCc2ccc(CO)cc2)O1	PLCb3 inh 13.9, ADAM17 inh 14.5 | ADAM10 counter inactive | ADAM17 confirm inactive | PLCg1 ctr inactive | PLCbeta3 conf inactive
C/C(=N\N=C(/N)SC1CC(=O)N(c2ccc(Cl)cc2)C1=O)c1cccs1 (centres undefined)	PLC-gamma1 inh 9.9, ADAM17 inh 10.8 | ADAM10 counter 35.2 | ADAM17 confirm 17.8 | PLCg1 ctr inactive | PLCbeta3 conf inactive
Cc1nn(-c2ccccc2)c2sc(C(=O)NC3CCCCCCC3)cc12	none
CN1C(=O)NC(c2ccccc2[N+](=O)[O-])C2=C1CC(C)(C)CC2=O (centres undefined)	none
O=C1N[C@@H](Cc2c[nH]c3ccccc23)COC(=O)[C@@H](Cc2ccc(F)cc2)CC/C=C/C[C@@H]1CC(=O)N(CCO)Cc1ccccc1	ADAM17 inh 10 | ADAM10 counter 59 | ADAM17 confirm 28
CN(C)S(=O)(=O)c1cc([N+](=O)[O-])ccc1N1CCCCCC1	PLC-gamma1 inh 10.1, ADAM17 inh 10.3 | ADAM10 counter inactive | ADAM17 confirm 10.7 | PLCg1 ctr inactive | PLCbeta3 conf inactive
O=C(Nc1ccccc1)Nc1cccc(Cl)c1Cl	PLC-gamma1 inh 15.9, ADAM17 inh 11.8 | ADAM10 counter inactive | ADAM17 confirm inactive | PLCg1 ctr inactive | PLCbeta3 conf inactive
CC(=O)Nc1ccc(S(=O)(=O)NCc2ccc3[nH]c(C)cc3c2)cc1	none
